Results from the EternaBench riboswitch data.

Test system: MS2 coat protein
Assay: apparent Kd, MS2 coat protein; higher = weaker binding; RNA-MaP array
In short: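 For each design, the apparent Kd is the median of binding-curve fits across its clusters. Designs measured on fewer than 10 clusters were dropped. The RNAs were transcribed from sequenced DNA templates on an Illumina sequencing chip and incubated at room temperature, with or without input ligand, with fluorescently labeled MS2 coat protein at 1.5 nM to 3 μM.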

[1] = designed as: ON switch for flavin mononucleotide, no ligand
[2] = ligand present: flavin mononucleotide, designed as: ON switch for flavin mononucleotide
[3] = designed as: ON switch for tryptophan, no ligand
[4] = ligand present: tryptophan, designed as: ON switch for tryptophan
[5] = designed as: OFF switch for theophylline, no ligand
[6] = ligand present: theophylline, designed as: OFF switch for theophylline
[7] = designed as: OFF switch for flavin mononucleotide, no ligand
[8] = ligand present: flavin mononucleotide, designed as: OFF switch for flavin mononucleotide

Sequence | apparent Kd [7] | apparent Kd [8] | further results
GACAGACAUGAGGAUCACCCAUGUGAUACAGGCGUAGGAUAUUCGUGAGGAUACAGAAAAGAAGAAGGACGGGAAG |  |  | apparent Kd [1]: 40.3 nM; apparent Kd [2]: 38 nM
GUACCACAGUCGGCCGCCACUAAGUUGUAUUCCAGCAGGACGAAACAUGAGGAUCACCCAUGUCCUAGGACCGGGACUUCCGUCG |  |  | apparent Kd [3]: 21.2 nM; apparent Kd [4]: 21.6 nM
CAUGAGAGAUUGUUUUGUGACUCUAACGAUACCAGAGUAGGACUUCUCCCUUGGCAGCGUGUGACAUGAGGAUCACCCAUGUCCA |  |  | apparent Kd [5]: 10.6 nM; apparent Kd [6]: 11.7 nM
GGUUCCGCUAAGGUGAAACAUGAGGAUCACCCAUGUCAAUCUGAGGAUAUUUAUCUCGACGAGGCAAAGAAGGCAGACUCGCGG | 9.53 nM | 14.8 nM | 
CUUGAACCAUCACAUGAGGAUCACCCAUGUAGACUAUAAACUGAGGAUAUCACAGCGAGCAGUCAUGAGAAGGCAGAAUGACGG |  |  | apparent Kd [1]: 15.3 nM; apparent Kd [2]: 13.6 nM
UUCAUUCGAACCAAGGAUAUGUGAUAAGUUACAUGAGGAUCACCCAUGUAUCAGUACAUCAACAGACAGAAGGUGGUGCAUAGUCA |  |  | apparent Kd [1]: 7.14 nM; apparent Kd [2]: 6.57 nM
CUGAACUAAGGAUAUACGGCCCUCAAUUAUAAUUCUGUGAAACAUGAGGAUCACCCAUGUAGAAGGUAGUCGAC | 14.1 nM | 18.1 nM | 
AUAGCCAAACAAGGAUAUACGCGCGUCACAGAAAAUGGGACAUGAGGAUCACCCAUGUGGGAAGAGUAGAAGGUGUUUCCAGAU | 251 nM | 147 nM | 
UGGGAGUGAGGAUAUGUAUAUCUCAGGGCCGAGGAGAUGAAACAGAAGGCACAUGAGGAUCACCCAUGUUAUGA | 25.3 nM | 29.9 nM | 
UAGUUGCAUACAUGAGGAUCACCCAUGUUUUAAUGGGUAACUAGAAGGUGUUGACGUUGGCUAAACAAGGAUAUAGUUCGUGCU | 43.3 nM | 46.5 nM | 
ACACAUAAUCUCGGACAUGAGGAUCACCCAUGUGUCACAAUCAGAAGGCACACUUGACAAGGGAGUGAGGAUAUGAAUACAUUA | 124 nM | 32.7 nM | 
UUGUAACAUGAGGAUCACCCAUGUAUGAACUAACAAGGAUAUGCGUGAGUCAGAUAAGACGCAGAAGGUGUCAGAU |  |  | apparent Kd [1]: 10.3 nM; apparent Kd [2]: 7.55 nM
AGUUUGGGCGCAGGAUAUCUUCACAUGAGGAUCACCCAUGUCCAUAAGAUAUUUAUGUCAUUUGGAGAGAAGGGCGGUUGUAAU |  |  | apparent Kd [1]: 55.1 nM; apparent Kd [2]: 36.1 nM
ACACAGUCAGGAUAUACACAAAAUCUCAGUCUAGUAAGUAAACAUGAGGAUCACCCAUGUAGAAGGGACUUUAA | 6.95 nM | 7.79 nM | 
CGGUGGUGAGGAUAUCAAAUGUGGAAGGAGAAGACACCCAGUGAGAAGGCACAUGAGGAUCACCCAUGUACAGC | 10.7 nM | 6 nM | 
CUGACGUAGGAAGAUAUCUGGAACAAGGAUACCAGUAAACCAACAUACCCUUGGCAGCCUAAAACAUGAGGAUCACCCAUGUAAU |  |  | apparent Kd [5]: 12.4 nM; apparent Kd [6]: 14.6 nM
GGACAUUGUCCUAUUCACAUGAGGAUCACCCAUGUCACAACUAGAAGGGAGCGAUAACAAUUUCCUCAGGAUAUAGUUCGCGGC |  |  | apparent Kd [1]: 28.2 nM; apparent Kd [2]: 24.7 nM
CUGUUAAGUAAAGGAUAUCCUCCAACAGCUAGAGGAGAAGGUUACUCCUUAAUCCACAUGAGGAUCACCCAUGUUAGUGUAAGU |  |  | apparent Kd [1]: 11.5 nM; apparent Kd [2]: 10.1 nM

Sequence | apparent Kd [7] | apparent Kd [8] | further results
UAGUAACAUGAGGAUCACCCAUGUCAGGAUAUGAGGUCUACGGCAUAAGCGAAUCGGGUCAGAAGGGACAUAAC | 20.4 nM | 16.9 nM | 
UAAAACGGAUCAGGAUAUGUGAAACUGAGUGCGUGAACACUCGCCUACAUGAGGAUCACCCAUGUACAGAAGGGAACUACUACA |  |  | apparent Kd [1]: 16.4 nM; apparent Kd [2]: 13.9 nM
CACGCUCACCAGAAGGCAGAGCAUAAAUGACAUGAGGAUCACCCAUGUACGCAGGAGAUCGGGUCUGAGGAUAUGGCAAUAGGC |  |  | apparent Kd [1]: 21.4 nM; apparent Kd [2]: 20.5 nM
AUCAGUGGCUAGGAUAUGUUAGUCAGAUAUACAACAGAAGGAGCGACAUGAGGAUCACCCAUGUUACAGUGGAG | 13 nM | 22.2 nM | 
AAAAGCAGGGUCAGGAUAUAGGGUUCACUGUUGGCCUAGAAGGGACAUGAGGAUCACCCAUGUAUAGUAGUGGG | 347 nM | 262 nM | 
AACCAUCUCGGCGAUACCAGUGCCUACGAGUACAUGAGGAUCACCCAUGUAGGUGACCGACACCCUUGGCAGCGCGAUUGAGUCA |  |  | apparent Kd (designed as: ON switch for theophylline, no ligand): 140 nM; apparent Kd (ligand present: theophylline, designed as: ON switch for theophylline): 70.6 nM
CUCCUCACCGUGAGGAUAUAGUAUUCCGGUUGUUACUAGAAGGCACAUGAGGAUCACCCAUGUUACGGUUCCCA | 13.4 nM | 50.6 nM | 
AGUACGUCAGGAUAUCGCGUACGAAACAUGAGGAUCACCCAUGUGGUGCCGUGGCUCUAUCGAGAAGGGACUUGGC | 13.3 nM | 12.6 nM | 
CUUAUCAUAGGAUAUACAUGAGGAUCACCCAUGUAGUAGCAUAUAUAUAGUUUCCCAAGUAGAAGGAUGUACAC | 9.43 nM | 7.9 nM | 
CUACGGACGGAAGGAUAUAUACGGGUGCCCAGUAUAGAAGGUCCAUACAUGAGGAUCACCCAUGUCAUUAAACCUACGGAGGAG |  |  | apparent Kd [1]: 145 nM; apparent Kd [2]: 80.6 nM
UAUAAACAGCCUGGUUACUCGUCGCGCUUGCGAGGACCGGUACGGCCGCCACUCGACCCAUCACAUGAGGAUCACCCAUGUCCCA |  |  | apparent Kd (designed as: OFF switch for tryptophan, no ligand): 31.7 nM
AUCGCGACAGGAUAUACAUGAGGAUCACCCAUGUUGAUGAGCGAGCAUCGGACUGAGAGUAGAAGGGUCGGCUC | 9.26 nM | 9.04 nM | 
CAGGAGCUAGAGAAGGAGGUUACGCCCACGGACCUAGGAUAUCUGUUCUGAGUUACAUGAGGAUCACCCAUGUGUCCGCGGUGG | 53.9 nM | 33 nM | 
AACAUGUGAGGAUAUAGUCAAAAUAGCACAAGUAACAUAAACUAGAAGGCACAUGAGGAUCACCCAUGUGAAUA | 7.9 nM | 10.6 nM | 
UCUCACAUGAGGAUCACCCAUGUGUGCGGUCGAGGACCGGUACGGCCGCCACUCGAAUCCUUCCGCGAGAAGAUUGUACGACGGC |  |  | apparent Kd [3]: 76.2 nM; apparent Kd [4]: 65.2 nM
CCGAACACUUAGAAGGAUUUAAUCUAUAAUUGAAUAGGAUAUAAGGCCUUACGUGCGAAUGAACACAUGAGGAUCACCCAUGUA | 15.1 nM | 12.6 nM | 
AUUCGAACGGUCAGGAUAUGCGGAAAGACAUCGCAGCAGAAGGGACAUGAGGAUCACCCAUGUAAAGGGCACAA | 36.1 nM | 182 nM | 
GCUUUAUUCUAGAAGGCUUAUCAUGCAUAAUGUCUAGAAGUUCAGACAUGAGGAUCACCCAUGUAAGAGGAUAUAGCGUAAAGU | 26.9 nM | 31.3 nM | 
